{"data": "Experimental data from different studies", "effect on": "microbial growth", "note": "Lines come from different studies, so protocols differ."}
{"Structure (SMILES)": "Cc1ccc(C)n1-c1ccc(-c2nnco2)cc1", "organism": "Saccharomyces cerevisiae", "test": "broth dilution", "system": "ATCC9763", "MIC": "125 µg/mL"}
{"Structure (SMILES)": "Cc1ncc([N+](=O)[O-])n1CCO", "organism": "Clostridioides difficile", "test": "broth dilution", "system": "R20291", "MIC": "> 0.5 µg/mL"}
{"Structure (SMILES)": "Oc1ccc(-c2nc(-c3ccc(Oc4ccccc4)cc3)no2)cc1", "organism": "Clostridioides difficile", "test": "broth dilution", "setting": "48 h", "MIC": "6 µg/mL"}
{"Structure (SMILES)": "Oc1ccc(-c2nc(-c3ccc(Oc4ccccc4CBr)cc3)no2)cc1", "organism": "Clostridioides difficile", "test": "broth dilution", "system": "ATCC43255", "setting": "48 h", "MIC": "8 to 128 µg/mL"}
{"Structure (SMILES)": "Cl.NCc1ccc(Oc2ccc(-c3noc(-c4ccc(O)cc4)n3)cc2)cc1", "organism": "Clostridioides difficile", "test": "broth dilution", "setting": "48 h", "MIC": "6 µg/mL"}
{"Structure (SMILES)": "Clc1ccccc1C(c1ccccc1)(c1ccccc1)n1ccnc1", "organism": "Saccharomyces cerevisiae", "MIC": "20 to 25 µM"}
{"Structure (SMILES)": "CC1(C)S[C@@H]2[C@H](NC(=O)[C@H](N)c3ccccc3)C(=O)N2[C@H]1C(=O)O", "organism": "Shigella sonnei", "test": "broth dilution", "system": "ATCC25931", "MIC": "4 µg/mL"}
{"Structure (SMILES)": "Oc1ccc(-c2nc(-c3ccc(Oc4ccc(C(F)(F)F)cc4)cc3)no2)cc1F", "organism": "Clostridioides difficile", "test": "broth dilution", "system": "ATCC43255", "setting": "48 h", "MIC": "2 to 4 µg/mL"}
{"Structure (SMILES)": "O=C(O)Cc1ccccc1Oc1ccc(-c2noc(-c3ccc(O)cc3)n2)cc1", "organism": "Clostridioides difficile", "test": "broth dilution", "setting": "48 h", "MIC": "> 50 µg/mL"}
{"Structure (SMILES)": "Cc1ccc(C)n1-c1ccc(-c2nnc(-c3ccc(N(C)C)cc3)[nH]2)cc1", "organism": "Saccharomyces cerevisiae", "test": "broth dilution", "system": "ATCC9763", "MIC": "62.5 µg/mL"}
{"Structure (SMILES)": "CC(CN)c1ccc(Oc2ccc(-c3noc(-c4ccc(O)cc4)n3)cc2)cc1.Cl (racemic)", "organism": "Clostridioides difficile", "test": "broth dilution", "setting": "48 h", "MIC": "16 µg/mL"}
{"Structure (SMILES)": "Cc1ccc(C)n1-c1ccc(-c2nnc(-c3cccc([N+](=O)[O-])c3)[nH]2)cc1", "organism": "Saccharomyces cerevisiae", "test": "broth dilution", "system": "ATCC9763", "MIC": "31.2 µg/mL"}
{"Structure (SMILES)": "C[C@@H]1[C@H](O)[C@@H](C)/C=C/C=C/C=C/C=C/C=C/C=C/C=C/[C@H](O[C@@H]2O[C@H](C)[C@@H](O)[C@H](N)[C@@H]2O)C[C@@H]2O[C@](O)(C[C@@H](O)C[C@@H](O)[C@H](O)CC[C@@H](O)C[C@@H](O)CC(=O)O[C@H]1C)C[C@H](O)[C@H]2C(=O)O", "organism": "Saccharomyces cerevisiae", "MIC": "0.5 µg/mL"}
{"Structure (SMILES)": "Cc1ccc(C)n1-c1ccc(-c2nnc(-c3ccc(O)cc3)[nH]2)cc1", "organism": "Saccharomyces cerevisiae", "test": "broth dilution", "system": "ATCC9763", "MIC": "31.2 µg/mL"}
{"Structure (SMILES)": "CC/C(=C(\\c1ccccc1)c1ccc(OCCN(C)C)cc1)c1ccccc1", "organism": "Saccharomyces cerevisiae", "MIC": "20 to 25 µM"}
{"Structure (SMILES)": "O=C(O)COc1cccc(Oc2ccc(-c3noc(-c4ccc(O)cc4)n3)cc2)c1", "organism": "Clostridioides difficile", "test": "broth dilution", "setting": "48 h", "MIC": "50 µg/mL"}
{"Structure (SMILES)": "Cc1ccc(C)n1-c1ccc(-c2nnc(-c3c(Cl)cccc3Cl)[nH]2)cc1", "organism": "Saccharomyces cerevisiae", "test": "broth dilution", "system": "ATCC9763", "MIC": "2 µg/mL"}
